In the library only some 1.5% were active in any assay of this set; here they are far more common.
PGC1a acetyl inh: lowers PGC1a acetylation signal in U2OS cells | AlphaScreen anti-acetyl-lysine; with virally co-expressed GCN5 acetyltransferase | inhibition, % at 15.6 µM | actives 0.17% (n = 350,000) | AID 651687;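 active = every replicate shows inhibition of at least 40%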;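 also: 0% = neutral control wells and 100% = positive control wells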
MITF act: MITF TRPM1 promoter activation in melanoma cells; SK-MEL-5 TRPM1-promoter luciferase, 24 h; % of positive control, neutral wells = 0; activation, % at 12.5 µM; actives 0.75% (n = 300,000); AID 588334;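 active = mean activation of at least 80% with every replicate also reaching 80%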;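 also: 0% = neutral control wells and 100% = parthenolide positive control wells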
Cneo AK release: Cryptococcus neoformans lysis via adenylate kinase release | lysis activity, % at 15 µM | AID 651654 | C. neoformans lysis, adenylate kinase release luminescence, 4 h; normalised: neutral wells 0, clomiphene wells 100 | actives 0.2% (n = 360,000);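 active = mean lysis activity across replicates of at least 80%, whatever share of replicates individually reach that level; inactive = mean lysis activity below 80%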
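Assay system: log-phase C. neoformans yeast / Quantity: yeast cell density of 5 × 10^6 cells/mL / Medium: fresh YPD growth medium / Compound: single dose / Timing: static 4 h at 37 °C with compound, 1 h detection / Measured by: adenylate kinase release luminescence / Read-out: lysis from increased AK signal / Benchmarks: Clomiphene as positive lysis control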
Wnt bcat act: activates Wnt/beta-catenin signaling in a reporter cell assay; activator, plate reader; activation, % at 9.35 µM; actives 1.2% (n = 300,000); in the data active = activation above about 30%, passing the limit was not always enough;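 also: 0% = neutral control wells and 100% = positive control wells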
Numbers without * were called inactive; u = inconclusive; x = no result given.

SMILES | PGC1a acetyl inh | MITF act | Cneo AK release | Wnt bcat act
COc1ccc(-c2noc(-c3cccc(Cl)c3)n2)cc1OC | -7 | u | -1 | 11
C/C(=C\c1ccccc1)C(=O)Nc1nccs1 | 10 | 78 | x | 52*
CC1(C)Nc2ccccc2C(=O)N1c1ccc(Br)cc1 | x | x | x | 66*
O=C(/C=C/Nc1ccc(F)cc1)c1ccc(Br)cc1 | -3 | 47 | -1 | 61*
O=C(O)CC1S/C(=N/N=C/c2ccc(Br)cc2)N(c2ccccc2)C1=O (configuration not stated) | 75* | 13 | -1 | -7
COC(=O)c1ccc(COc2ccc(C(C)(C)C)cc2)o1 | -17 | 41 | -8 | 21
Cc1ccc(Nc2nc(N)nc(CCl)n2)cc1 | 5 | x | -9 | 39*
Nc1nnc(CC(=O)N/N=C/c2ccccc2OCc2ccc(F)cc2)s1 | 61* | x | -3 | 2
C/C=C/c1cnc2c(c1)C(=O)N([C@H](C)CO)C[C@@H](C)[C@H](CN(C)C(=O)CN1CCOCC1)O2 | 4 | x | -2 | x
CCOC(=O)c1sc(NC(=O)c2cccs2)cc1C | x | 46 | 6 | x
CNC[C@@H]1OCCCC[C@@H](C)Oc2ccc(NC(=O)Nc3ccc4c(c3)OCO4)cc2C(=O)N([C@H](C)CO)C[C@@H]1C | 3 | x | 89* | x
COc1cc2ccc(=O)oc2c(O[C@@H]2O[C@H](CO)[C@@H](O)[C@H](O)[C@H]2O)c1O | -10 | 3 | 0 | 0
Cc1ccc(C(=O)COC(=O)c2cccs2)cc1 | x | 57 | -12 | 52*
CCC(=O)N1CC2(C1)[C@H](c1ccccc1)[C@H](CO)N2C(=O)NC(C)C | 1 | x | x | x
C[C@H](NC(=O)[C@@H]1[C@@H](CO)[C@@H]2Cn3c(ccc(-c4ccccc4F)c3=O)[C@H]1N2C)c1ccccc1 | x | x | 0 | x
CCCCCc1ccc(-c2ccc(/C=C/C(N)=O)cc2)nc1 | 7 | 8 | -6 | x
Cc1ccc(-c2cc(N)n(Cc3ccc(Cl)cc3)n2)cc1 | 12 | x | 3 | x
CC(C)c1cn(CC[C@H]2CC[C@H](NC(=O)Nc3cc(Cl)cc(Cl)c3)[C@H](CO)O2)nn1 | -5 | x | -3 | x
O=[N+]([O-])c1ccc(N2CCCC2)nc1N1CCCC1 | -2 | x | -3 | 0
CSc1cccc(N2CC(C(=O)NCCN3C(=O)S/C(=C\c4cccnc4)C3=O)CC2=O)c1 (configuration not stated) | 75* | -3 | 1 | 1
CCOc1ccc(C(=O)N2CCCC2)cc1OC | -4 | -11 | 0 | 34*
O=C(/C=C/c1ccc(OC2CSC2)cc1)c1ccccc1 | -5 | 58 | -7 | 39*
O=C(Nc1cccc(O)c1)c1cc(-c2cccs2)on1 | x | 88* | -4 | 10
O=C1c2ccccc2C(=O)N1CCc1c[nH]c2ccccc12 | -1 | 111* | x | 5
CCOc1ccc(N(CC(=O)Nc2ccccc2OC)S(=O)(=O)c2ccccc2)cc1 | 88* | x | -2 | -1
SMILES | PGC1a acetyl inh | MITF act | Cneo AK release | Wnt bcat act
O=C(c1ccc(C(=O)N2CCOCC2)s1)N1CCOCC1 | 0 | 14 | 1 | 0
Cc1ccc(Nc2nnc(-c3ccccc3N)o2)cc1C | -3 | x | x | 37*
Cc1ccc(S(=O)(=O)N[C@@H]2C=C[C@@H](CC(=O)N3CCN(c4ccccc4)CC3)O[C@@H]2CO)cc1 | 0 | x | 2 | x
CCn1c(NC(=O)c2ccccc2)nc2ccccc21 | 3 | x | -3 | 31*
COc1cccc(N=c2oc3ccc(OC)cc3cc2-c2nc3ccccc3[nH]2)c1 | 10 | -9 | -6 | 20
Cc1noc(C)c1NC(=O)N(C)C[C@H]1Oc2ccc(NC(=O)Nc3cccc4ccccc34)cc2CC(=O)N([C@H](C)CO)C[C@@H]1C | 2 | x | 35 | x
O=C(O)c1ccccc1C(=O)Nc1ccc(-n2ccc(C(F)(F)F)n2)cc1 | x | -5 | x | 0
O=c1c2ccccc2oc2ccc(Oc3ccccc3)cc12 | -3 | u | -3 | 54*
C[C@@H](C(=O)Nc1ccc2c(c1)OCCO2)n1nnc2ccccc2c1=O | -5 | 101* | 1 | 24
COC(=O)c1cc(-c2ccc(OC)cc2)n[nH]1 | 4 | 91* | 2 | -2
COc1ccc(-c2ccc([C@H]3[C@H](CO)N4C(=O)CN(C(=O)NC(C)C)C[C@@H]34)cc2)cc1 | -13 | x | x | x
